Source: ChEMBL document CHEMBL4392827, “Tryptamine derivatives disarm colistin resistance in polymyxin-resistant gram-negative bacteria” (Bioorg Med Chem, 2019)
The source made the active and inactive calls. The calls are words filed in the database; no cut-off is given here.

Tests used:
Acinetobacter baumannii [1] = test: Potentiation of colistin-induced antimicrobial activity against colistin-resistant Acinetobacter baumannii 4106 assessed as fold reduction in colistin MIC at 60 uM after 18 hrs by broth microdilution assay; format: functional
Method in brief: (§1)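 Checkerboard-style resensitization following adapted CLSI broth microdilution. Bacteria were grown 4–6 h in CAMHB and subcultured to 5×10^5 CFU/mL. Adjuvant was added from DMSO stock and held constant while colistin was serially diluted in the dosed subculture. Plates were incubated stationary at 37°C for 18 h, then MICs were read. Fold reduction was taken relative to the colistin MIC without adjuvant.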

Klebsiella pneumoniae [2] = test: Potentiation of colistin-induced antimicrobial activity against colistin-resistant Klebsiella pneumoniae isolate C3 assessed as fold reduction in colistin MIC at 60 uM after 18 hrs by broth microdilution assay; format: functional; method in brief: as §1
Acinetobacter baumannii [3] = test: Potentiation of colistin-induced antimicrobial activity against colistin-resistant Acinetobacter baumannii isolate 3941 assessed as fold reduction in colistin MIC at 60 uM after 18 hrs by broth microdilution assay; format: functional; method in brief: as §1
Klebsiella pneumoniae [4] = test: Potentiation of colistin-induced antimicrobial activity against Klebsiella pneumoniae ATCC BAA-2146 expressing NDM1 gene assessed as fold reduction in colistin MIC at 60 uM after 18 hrs by broth microdilution assay; format: functional
Method in brief: (§2)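 Bacteria grown 4–6 h in cation-adjusted Mueller-Hinton broth and diluted to 5 ×10^5 CFU/mL. Adjuvant from DMSO stock held at fixed 60 μM while colistin is twofold serially diluted in the same adjuvant-dosed broth. Plates sealed and kept stationary at 37°C for 18 h. Colistin MIC read and fold reduction taken relative to colistin alone.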

Klebsiella pneumoniae [5] = test: Potentiation of colistin-induced antimicrobial activity against colistin-resistant Klebsiella pneumoniae B9 assessed as fold reduction in colistin MIC at 60 uM after 18 hrs by broth microdilution assay; format: functional; method in brief: as §1
Escherichia coli [6] = test: Potentiation of colistin-induced antimicrobial activity against Escherichia coli ATCC 25922 assessed as fold reduction in colistin MIC at 60 uM after 18 hrs by broth microdilution assay; format: functional; method in brief: as §2
Acinetobacter baumannii [7] = test: Potentiation of colistin-induced antimicrobial activity against colistin-sensitive Acinetobacter baumannii 5075 assessed as fold reduction in colistin MIC at 60 uM after 18 hrs by broth microdilution assay; format: functional; method in brief: as §2
Acinetobacter baumannii [8] = test: Potentiation of colistin-induced antimicrobial activity against colistin-resistant Acinetobacter baumannii ATCC 17978 expressing mcr1 gene assessed as fold reduction in colistin MIC at 60 uM after 18 hrs by broth microdilution assay; format: functional; method in brief: as §1
Klebsiella pneumoniae [9] = test: Potentiation of colistin-induced antimicrobial activity against colistin-resistant Klebsiella pneumoniae isolate A5 assessed as fold reduction in colistin MIC at 60 uM after 18 hrs by broth microdilution assay; format: functional; method in brief: as §1
Acinetobacter baumannii [10] = test: Potentiation of colistin-induced antimicrobial activity against colistin-resistant Acinetobacter baumannii isolate 3942 assessed as fold reduction in colistin MIC at 60 uM after 18 hrs by broth microdilution assay; format: functional; method in brief: as §1
Escherichia coli [11] = test: Toxicity in Escherichia coli ATCC 25922 after 18 hrs by broth microdilution assay; format: organism-based; conditions: in vitro
Method in brief: (§3)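 Single-agent MIC per CLSI broth microdilution. Cells from a 4–6 h culture in cation-adjusted Mueller-Hinton broth adjusted to 5 ×10^5 CFU/mL. Compound (DMSO stock) added to 200 μM top concentration and twofold serially diluted six times, with an untreated control row. Plates sealed and incubated stationary at 37°C for 18 h before MIC read.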

Acinetobacter baumannii [12] = test: Toxicity in Acinetobacter baumannii 4106 after 18 hrs by broth microdilution assay; format: organism-based; conditions: in vitro; method in brief: as §3
Klebsiella pneumoniae [13] = test: Toxicity in Klebsiella pneumoniae B9 after 18 hrs by broth microdilution assay; format: organism-based; method in brief: as §3
Escherichia coli [14] = test: Potentiation of colistin-induced antimicrobial activity against colistin-resistant Escherichia coli ATCC 25922 expressing mcr1 gene assessed as fold reduction in colistin MIC at 60 uM after 18 hrs by broth microdilution assay; format: functional; method in brief: as §1
Acinetobacter baumannii [15] = test: Potentiation of colistin-induced antimicrobial activity against Acinetobacter baumannii ATCC 17978 assessed as fold reduction in colistin MIC at 60 uM after 18 hrs by broth microdilution assay; format: functional; method in brief: as §2
Acinetobacter baumannii [16] = test: Potentiation of colistin-induced antimicrobial activity against colistin-resistant Acinetobacter baumannii isolate 4112 assessed as fold reduction in colistin MIC at 60 uM after 18 hrs by broth microdilution assay; format: functional; method in brief: as §1
Acinetobacter baumannii [17] = test: Toxicity in Acinetobacter baumannii ATCC 17978 expressing mcr1 gene after 18 hrs by broth microdilution assay; format: organism-based; method in brief: as §3
Acinetobacter baumannii [18] = test: Induction of membrane permeabilization in colistin-resistant Acinetobacter baumannii isolate 3942 at 60 uM measured after 1 hr by SYTO-9/propidium iodide staining based fluorescence assay relative to control; format: functional
Method in brief: (§4)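 Cells were grown overnight in CAMHB at 37°C, diluted 1:10 and grown 4 h more to an OD600 of ~0.3. They were pelleted, washed with sterile water and resuspended at 1/10 volume in water containing compound. After 1 h at 37°C with shaking, cells were washed and stained with SYTO-9/propidium iodide (1:1, 3 μL/mL) for 15 min at RT. Emission was read at 530 and 645 nm (excitation 485 nm), and the green/red ratio was expressed as % of the untreated control.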

Klebsiella pneumoniae [19] = test: Induction of membrane permeabilization in colistin-resistant Klebsiella pneumoniae isolate C3 at 60 uM measured after 1 hr by SYTO-9/propidium iodide staining based fluorescence assay relative to control; format: functional; method in brief: as §4
[20] = Hemolytic activity in sheep erythrocytes assessed as hemolysis at 100 uM incubated for 1 hr under shaking condition by UV-spectrophotometry; format: ADME, cell-based, Ovis aries, Erythrocyte; conditions: read-out: Activity
Method in brief: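 Washed sheep erythrocytes (defibrinated blood spun, resuspended in PBS three times) diluted 10-fold in PBS containing compound from DMSO stock. DMSO negative control (0% lysis), 1% Triton X100 positive control (100% lysis). 1 h at 37°C with shaking, then spun 10 min at 10,000 rpm and supernatant diluted 1:40 in distilled water.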

| SMILES | fold change (FC) (Acinetobacter baumannii [1]) | fold change (FC) (Klebsiella pneumoniae [2]) | fold change (FC) (Acinetobacter baumannii [3]) | fold change (FC) (Klebsiella pneumoniae [4]) | fold change (FC) (Klebsiella pneumoniae [5]) | fold change (FC) (Escherichia coli [6]) | fold change (FC) (Acinetobacter baumannii [7]) | fold change (FC) (Acinetobacter baumannii [8]) | fold change (FC) (Klebsiella pneumoniae [9]) | fold change (FC) (Acinetobacter baumannii [10]) | MIC (Escherichia coli [11]) | MIC (Acinetobacter baumannii [12]) | MIC (Klebsiella pneumoniae [13]) | fold change (FC) (Escherichia coli [14]) | fold change (FC) (Acinetobacter baumannii [15]) | fold change (FC) (Acinetobacter baumannii [16]) | MIC (Acinetobacter baumannii [17]) | Activity (Acinetobacter baumannii [18]) | Activity (Klebsiella pneumoniae [19]) | hemolysis at 1 h, 100 µM [20] |
| --- | --- | --- | --- | --- | --- | --- | --- | --- | --- | --- | --- | --- | --- | --- | --- | --- | --- | --- | --- | --- |
| O=C(NCc1ccc2cc[nH]c2c1)c1cc(Br)c(Br)[nH]1 | 256 | 512 | 128 | 0 | 2048 | 2 | 2 | 32 | 256 | 128 | > 200 µM | > 200 µM | > 200 µM | 8 | 2 | 256 | > 200 µM | – | – | – |
| O=C(NCc1cc2ccccc2[nH]1)c1cc(Br)c(Br)[nH]1 | 2048 | 2048 | 256 | 0 | 4096 | 2 | 2 | 32 | 512 | 256 | > 200 µM | > 200 µM | > 200 µM | 16 | 2 | 512 | > 200 µM | – | – | – |
| O=C(NCCc1c[nH]c2cc(F)ccc12)c1cc(Br)c(Br)[nH]1 | 512 | 512 | 512 | 2 | 64 | 2 | 2 | 32 | 256 | 512 | > 200 µM | > 200 µM | > 200 µM | 8 | 2 | 512 | > 200 µM | – | – | – |
| O=C(NCCCc1c[nH]c2ccccc12)c1cc(Br)c(Br)[nH]1 | 512 | 1024 | 256 | 2 | 4096 | 2 | 4 | 32 | 256 | 256 | > 200 µM | > 200 µM | > 200 µM | 16 | 4 | 256 | > 200 µM | – | – | – |
| CCCCn1cc(CCNC(=O)c2cc(Br)c(Br)[nH]2)c2ccccc21 | 0 | – | – | – | 0 | – | – | 0 | – | – | > 200 µM | > 200 µM | > 200 µM | 0 | – | – | > 200 µM | inactive | inactive | < 1% |
| O=C(NCCc1c[nH]c2ccccc12)c1cc(Br)c(Br)[nH]1 | 512 | 1024 | 256 | 2 | 2048 | 4 | 2 | 32 | 256 | 512 | – | – | – | 8 | 4 | 512 | – | – | – | – |
| Cc1cccc2c(CCNC(=O)c3cc(Br)c(Br)[nH]3)c[nH]c12 | 256 | 512 | 256 | 2 | 512 | 2 | 2 | 32 | 256 | 256 | > 200 µM | > 200 µM | > 200 µM | 8 | 2 | 256 | > 200 µM | – | – | – |
